In ChEMBL document CHEMBL1212776, “Novel ambler class A carbapenem-hydrolyzing beta-lactamase from a Pseudomonas fluorescens isolate from the Seine River, Paris, France” (Antimicrob Agents Chemother, 2010):
Values after ≈ are worked out from the molar mass of the structure shown.

Experiments:
Pseudomonas fluorescens [1] = test: Antimicrobial activity against Pseudomonas fluorescens isolate PF-1 expressing beta-lactamase BIC-1 by Etest; assay type: functional
Outline: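 MIC for isolate PF-1 by Etest, interpreted per CLSI recommendations. Cultures grown in Trypticase soy broth, 37°C, 18 h.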

Escherichia coli [2] = test: Antimicrobial activity against Escherichia coli DH10B harbouring recombinant plasmid pSau1 expressing beta-lactamase BIC-1 from Pseudomonas fluorescens PF-1 by Etest; assay type: functional
Pseudomonas fluorescens [3] = test: Activity at Pseudomonas fluorescens PF-1 beta-lactamase BIC-1 expressed in Escherichia coli DH10B carrying pSau1
Pseudomonas fluorescens [4] = test: Antimicrobial activity against Pseudomonas fluorescens isolate PF-1 expressing beta-lactamase BIC-1 by Etest in presence of 4 ug/ml of clavulanic acid; assay type: functional
Outline: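 MIC for isolate PF-1 by Etest, with clavulanic acid held at a fixed 4 μg/ml and the β-lactam varied. Interpreted per CLSI recommendations.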

Escherichia coli [5] = test: Antimicrobial activity against Escherichia coli DH10B by Etest in presence of 4 ug/ml of clavulanic acid; assay type: functional
Outline: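 Etest MIC with clavulanic acid held at a fixed 4 μg/ml alongside the β-lactam, read per CLSI recommendations. Strain E. coli DH10B; cultures grown in TS broth at 37°C for 18 h.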

[6] = Inhibition of Pseudomonas fluorescens PF-1 beta-lactamase BIC-1 expressed in Escherichia coli DH10B carrying pSau1
Outline: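 BIC-1 purified from E. coli DH10B(pSau1) lysate by S-Sepharose flowthrough, then Q-Sepharose with a 0–500 mM NaCl gradient. Enzyme preincubated with varied inhibitor (clavulanate, tazobactam or sulbactam) for 3 min at 30°C. Then 100 μM benzylpenicillin added. IC50 is the inhibitor concentration halving the hydrolysis rate.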

[7] = target: Carbapenem-hydrolyzing beta-lactamase KPC (Klebsiella pneumoniae, UniProt Q9F663); test: Inhibition of carbapenem-resistant Klebsiella pneumoniae carbepenem-hydrolyzing beta-lactamase KPC-1
Escherichia coli [8] = test: Antimicrobial activity against Escherichia coli DH10B by Etest; assay type: functional
Outline: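 MIC by Etest, interpreted per CLSI recommendations. Reference strain E. coli DH10B without recombinant plasmid; cultures grown in Trypticase soy broth at 37°C for 18 h.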

Chain of Carbapenem-hydrolyzing beta-lactamase KPC (Q9F663 whole entry): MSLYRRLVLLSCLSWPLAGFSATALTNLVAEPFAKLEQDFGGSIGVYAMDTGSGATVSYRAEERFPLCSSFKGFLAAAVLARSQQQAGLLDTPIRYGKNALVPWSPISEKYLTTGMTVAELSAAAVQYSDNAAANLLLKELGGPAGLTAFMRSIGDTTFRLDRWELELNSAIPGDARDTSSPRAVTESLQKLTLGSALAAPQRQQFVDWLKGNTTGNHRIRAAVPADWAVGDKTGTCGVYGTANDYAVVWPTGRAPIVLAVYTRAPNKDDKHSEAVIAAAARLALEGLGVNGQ

| Structure (SMILES) | MIC (Pseudomonas fluorescens [1]) [µg/mL] | MIC (Escherichia coli [2]) [µg/mL] | Km (Pseudomonas fluorescens [3]) [µM] | kcat (Pseudomonas fluorescens [3]) [s⁻¹] | MIC (Escherichia coli [8]) [µg/mL] | other results |
| --- | --- | --- | --- | --- | --- | --- |
| C[C@H]1[C@H](NC(=O)/C(=N\OC(C)(C)C(=O)O)c2csc(N)n2)C(=O)N1S(=O)(=O)O [AZTREONAM] | > 256 | 16 | > 1000 | 35 | – | – |
| CC1(C)S[C@@H]2[C@H](NC(=O)Cc3ccccc3)C(=O)N2[C@H]1C(=O)O | – | – | 48 | 31 | – | – |
| C[C@@H](O)[C@H]1C(=O)N2C(C(=O)O)=C(SCCNC=N)C[C@H]12 [IMIPENEM ANHYDROUS] | > 16 | – | 300 | 50 | – | MIC (Pseudomonas fluorescens [4]): > 16 µg/mL; MIC (Escherichia coli [5]): 0.12 µg/mL |
| O=C(Cc1cccs1)N[C@@H]1C(=O)N2C(C(=O)[O-])=C(C[n+]3ccccc3)CS[C@H]12 | – | – | 770 | 170 | – | – |
| O=C(O)[C@H]1/C(=C/CO)O[C@@H]2CC(=O)N21 [CLAVULANIC ACID] | – | – | – | – | – | IC50 [6]: 30 µM; IC50 [7]: 10.5 µM |
| CO[C@@]1(NC(=O)Cc2cccs2)C(=O)N2C(C(=O)O)=C(COC(N)=O)CS[C@@H]21 [CEFOXITIN] | > 256 | 4 | 825 | 1 | 1 (≈ 2.34 µM) | – |
| CO/N=C(\C(=O)N[C@@H]1C(=O)N2C(C(=O)O)=C(COC(C)=O)CS[C@H]12)c1csc(N)n1 [CEFOTAXIME] | > 32 | 0.5 | 2200 | 20 | 0.12 (≈ 0.263 µM) | – |
| CC(C)(O/N=C(\C(=O)N[C@@H]1C(=O)N2C(C(=O)[O-])=C(C[n+]3ccccc3)CS[C@H]12)c1csc(N)n1)C(=O)O [CEFTAZIDIME] | 2 (≈ 3.66 µM) | 0.5 | – | – | 0.5 (≈ 0.915 µM) | – |
| CC1(C)S[C@@H]2[C@H](NC(=O)[C@H](N)c3ccccc3)C(=O)N2[C@H]1C(=O)O | – | – | 1150 | 185 | – | – |
| C[C@]1(Cn2ccnn2)[C@H](C(=O)O)N2C(=O)C[C@H]2S1(=O)=O [TAZOBACTAM] | – | – | – | – | – | IC50 [6]: 6.5 µM |
